Legend:
Muscarinic receptor 2 = target: T1, Muscarinic receptor 2 (Cavia porcellus, UniProt Q8VH27); assay: Antagonist activity at muscarinic M2 receptor in guinea pig left atria assessed as inhibition of carbachol-induced […]; conditions: read-out: pA2 (converted)
T1 sequence (Q8VH27 whole entry): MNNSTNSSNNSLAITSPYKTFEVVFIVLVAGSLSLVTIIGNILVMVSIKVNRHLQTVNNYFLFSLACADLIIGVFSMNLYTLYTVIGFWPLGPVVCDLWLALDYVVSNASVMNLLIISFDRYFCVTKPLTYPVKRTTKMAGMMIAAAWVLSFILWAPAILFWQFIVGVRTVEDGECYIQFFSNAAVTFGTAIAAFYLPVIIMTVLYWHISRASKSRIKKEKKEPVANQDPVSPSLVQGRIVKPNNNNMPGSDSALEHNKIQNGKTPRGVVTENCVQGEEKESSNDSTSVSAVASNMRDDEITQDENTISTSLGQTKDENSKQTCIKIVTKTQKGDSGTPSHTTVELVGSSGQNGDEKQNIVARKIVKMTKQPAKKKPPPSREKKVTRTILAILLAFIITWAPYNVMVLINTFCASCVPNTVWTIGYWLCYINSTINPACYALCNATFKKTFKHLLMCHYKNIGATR
How it was run: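 Isolated left atria in Kreb's solution under 500 mg tension, stabilised 45 min, then electrically paced (2 Hz, 6 ms, 10 V square-wave submaximal pulses). Inotropic response recorded isometrically. Cumulative carbachol curves expressed as % of contraction before agonist. Antagonist tested at two or three concentrations. pA2 obtained by Schild analysis.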

[1] = target: T2, Muscarinic acetylcholine receptor M2 (Rattus norvegicus, UniProt P10980); assay: Displacement of [3H]NMS from muscarinic M2 receptor in Sprague-Dawley rat left atria after 60 mins
T2 sequence (P10980 whole entry): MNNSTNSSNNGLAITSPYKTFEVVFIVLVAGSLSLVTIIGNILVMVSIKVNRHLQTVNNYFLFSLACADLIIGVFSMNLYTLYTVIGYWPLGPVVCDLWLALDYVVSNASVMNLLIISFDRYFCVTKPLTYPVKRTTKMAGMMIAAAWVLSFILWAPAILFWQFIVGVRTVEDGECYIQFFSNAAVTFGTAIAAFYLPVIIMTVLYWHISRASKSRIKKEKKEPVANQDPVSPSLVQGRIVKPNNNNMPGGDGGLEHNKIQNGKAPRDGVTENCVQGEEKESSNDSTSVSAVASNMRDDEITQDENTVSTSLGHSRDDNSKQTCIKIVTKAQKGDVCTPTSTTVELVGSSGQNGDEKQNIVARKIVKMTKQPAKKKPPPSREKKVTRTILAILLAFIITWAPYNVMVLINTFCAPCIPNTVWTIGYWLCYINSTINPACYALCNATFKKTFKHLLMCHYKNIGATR
How it was run: (§1)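 Membranes from male SD rat (220–250 g) left atria (M2) or submandibulary glands (M3). Tissue homogenised in ice-cold 0.32 M sucrose/50 mM Tris pH 7.4, then spun at 1000g and 20000g, all steps at 4 °C. Membranes (0.1 mg protein) incubated 60 min at 37 °C with 0.4 nM [3H]NMS plus increasing test concentrations. Filtration read-out. IC50 converted to Ki by Cheng–Prusoff, mean SEM.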

[2] = target: Muscarinic receptor M2 and M3 (Rattus norvegicus) (UniProt P08483+P10980); assay: Selectivity ratio of Ki for muscarinic M2 receptor in Sprague-Dawley rat left atria to Ki for muscarinic M3 receptor in Sprague-Dawley rat submandibulary gland
Sequence of Muscarinic receptor M2 and M3 (Rattus norvegicus) (P08483 whole entry, looked up, one chain of several): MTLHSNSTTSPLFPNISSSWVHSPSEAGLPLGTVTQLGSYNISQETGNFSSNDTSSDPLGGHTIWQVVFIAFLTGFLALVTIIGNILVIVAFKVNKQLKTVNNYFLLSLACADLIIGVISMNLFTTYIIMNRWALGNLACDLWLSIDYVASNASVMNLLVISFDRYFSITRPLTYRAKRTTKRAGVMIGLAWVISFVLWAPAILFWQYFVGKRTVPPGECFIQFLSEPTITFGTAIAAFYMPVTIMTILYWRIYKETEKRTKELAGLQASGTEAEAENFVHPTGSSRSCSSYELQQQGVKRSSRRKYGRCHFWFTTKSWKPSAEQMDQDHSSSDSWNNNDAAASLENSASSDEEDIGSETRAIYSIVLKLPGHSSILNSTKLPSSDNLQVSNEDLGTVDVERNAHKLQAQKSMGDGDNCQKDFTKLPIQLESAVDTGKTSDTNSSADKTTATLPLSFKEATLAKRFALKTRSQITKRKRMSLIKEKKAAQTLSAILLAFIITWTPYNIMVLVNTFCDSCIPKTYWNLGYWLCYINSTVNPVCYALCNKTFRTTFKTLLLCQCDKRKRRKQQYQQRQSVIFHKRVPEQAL

[3] = target: Muscarinic acetylcholine receptor M3 (Cavia porcellus, UniProt Q8VH26); assay: Antagonist activity at muscarinic M3 receptor in guinea pig ilea assessed as inhibition of carbachol-induced contraction; conditions: read-out: pA2 (converted)
Sequence of Muscarinic acetylcholine receptor M3 (Cavia porcellus, UniProt Q8VH26) (Q8VH26 whole entry): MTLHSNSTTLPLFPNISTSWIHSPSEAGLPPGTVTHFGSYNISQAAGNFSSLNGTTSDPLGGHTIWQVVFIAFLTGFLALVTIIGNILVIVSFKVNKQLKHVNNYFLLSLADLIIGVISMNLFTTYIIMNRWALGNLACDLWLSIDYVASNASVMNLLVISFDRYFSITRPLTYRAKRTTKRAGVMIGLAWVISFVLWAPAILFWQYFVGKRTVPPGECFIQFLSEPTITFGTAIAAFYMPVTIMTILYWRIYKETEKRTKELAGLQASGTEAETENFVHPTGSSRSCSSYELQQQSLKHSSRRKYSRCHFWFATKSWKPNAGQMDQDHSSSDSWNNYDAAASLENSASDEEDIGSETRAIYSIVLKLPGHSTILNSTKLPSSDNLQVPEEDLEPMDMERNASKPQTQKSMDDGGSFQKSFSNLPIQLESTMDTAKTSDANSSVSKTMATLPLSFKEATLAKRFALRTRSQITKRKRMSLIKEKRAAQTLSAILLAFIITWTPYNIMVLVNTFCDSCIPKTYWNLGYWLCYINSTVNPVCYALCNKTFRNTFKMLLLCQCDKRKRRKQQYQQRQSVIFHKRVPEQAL
How it was run: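 Ileal strips (1.5 cm) in 10 ml baths of Kreb's solution under 1000 mg load, equilibrated 30 min with fluid changed every 15 min. Isotonic recording. Cumulative carbachol curve with roughly 3-fold steps, each added once the prior response was steady. Responses expressed as % of control maximum. Antagonist at three concentrations. pA2 by Schild analysis.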

[4] = target: Muscarinic acetylcholine receptor M3 (Rattus norvegicus, UniProt P08483); assay: Displacement of [3H]NMS from muscarinic M3 receptor in Sprague-Dawley rat submandibulary gland after 60 mins; how it was run: as §1
Sequence of Muscarinic acetylcholine receptor M3 (Rattus norvegicus, UniProt P08483) (P08483 whole entry): as the sequence (P08483 whole entry, looked up, one chain of several) above

CC(=O)O[C@H]1C[C@@H]2C[C@@H](OC(=O)c3ccccc3)C[C@@H]1N2C
Kb (Muscarinic receptor 2): 1.32 µM | Ki [1]: 10.7 µM | Ratio Ki [2]: 4 | Kb [3]: 0.309 µM | Ki [4]: 2.7 µM

CC(=O)O[C@H]1C[C@@H]2C[C@@H](OC(=O)Cc3ccccc3)C[C@@H]1N2C
Kb (Muscarinic receptor 2): 1.1 µM | Ki [1]: 12 µM | Ratio Ki [2]: 13 | Kb [3]: 0.123 µM | Ki [4]: 0.92 µM

CC(=O)O[C@@H]1C[C@@H]2C[C@H](OC(=O)c3ccccc3Cl)C[C@@H]1N2C
Ki [1]: 95 µM | Ratio Ki [2]: 1.1 | Ki [4]: 83 µM

CC(=O)O[C@H]1C[C@@H]2C[C@@H](OC(=O)c3ccccc3[N+](=O)[O-])C[C@@H]1N2C
Kb (Muscarinic receptor 2): 0.851 µM | Ki [1]: 9.8 µM | Ratio Ki [2]: 2.6 | Kb [3]: 0.389 µM | Ki [4]: 3.7 µM

CC(=O)O[C@H]1C[C@@H]2C[C@@H](OC(=O)c3ccccc3Cl)C[C@@H]1N2C
Kb (Muscarinic receptor 2): 0.631 µM | Ki [1]: 8.8 µM | Ratio Ki [2]: 6.3 | Kb [3]: 0.275 µM | Ki [4]: 1.4 µM

CC(=O)O[C@@H]1C[C@@H]2C[C@H](OC(=O)Cc3ccccc3)C[C@@H]1N2C
Ki [1]: 86 µM | Ratio Ki [2]: 0.9 | Ki [4]: 95 µM

CC(=O)O[C@@H]1C[C@@H]2C[C@H](OC(=O)c3ccccc3)C[C@@H]1N2C
Ki [1]: 77 µM | Ratio Ki [2]: 1.1 | Ki [4]: 71 µM

CC(=O)O[C@@H]1C[C@@H]2C[C@H](OC(=O)c3ccccc3[N+](=O)[O-])C[C@@H]1N2C
Ki [1]: 84 µM | Ratio Ki [2]: 1.3 | Ki [4]: 66 µM
